Most compounds without a hit are left out; they make up all but 1.4% or so of the library.
Calpain2 inh: inhibitors of pig calpain II, primary screen, biochemical, fluorogenic peptide substrate, 1536-well. purified calpain II, 30 min. inhibition, % at 16 µM. 220,000 tested, 0.37% active;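 active = inhibition above about 50%, limit read from the data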
Furin inhibitor: human furin inhibitors, primary screen, biochemical, fluorescence intensity; purified furin, fluorogenic substrate cleavage; inhibition, % at 20 µM or 30 µM; 220,000 tested, 0.061% active; in the data active = inhibition above about 25%
Thrombin inh: human alpha-thrombin inhibitors, primary screen, counter-screen for coagulation protease inhibitor project, biochemical, 1536-well, fluorogenic AMC substrate; Boc-VPR-AMC fluorogenic substrate cleavage; inhibition, % at 5 µM; 220,000 tested, 0.26% active;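 active = inhibition at or above 40%; inactive = inhibition below 40%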
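Material: human alpha-thrombin enzyme / Medium: pH 7.5 Tris (50 mM) with NaCl 150 mM, Tween 20 0.05% / Compound: single-point dosing at 5 µM, 0.2% DMSO / Incubation: enzyme reaction carried out at room temperature / Detection: AMC fluorescence, 355/460 nm / Read-out basis: percent inhibition scaled between no-compound controls and no-enzyme blanks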
FXIIa inh 1536: human FXIIa protease inhibitors, primary screen, biochemical, 1536-well. Coagulation factor XII (Homo sapiens), P00748. purified FXIIa, Boc-QGR-AMC fluorogenic substrate, 2 h. inhibition, % at 5 µM. 220,000 tested, 0.3% active; in the data active = inhibition above about 40%
KLK5 inh: human KLK5 protease inhibitors, primary screen, biochemical, 1536-well; 210,000 tested, 0.59% active; recombinant hK5, fluorogenic AMC substrate cleavage; inhibition, % at 5 µM;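 active = inhibition of 40% or more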
FXIa inh: human FXIa protease inhibitors, primary screen, biochemical, 1536-well; purified FXIa, Boc-Glu-Ala-Arg-AMC fluorogenic substrate; inhibition, % at 5 µM; 220,000 tested, 0.14% active;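 active = inhibition of at least 40%; inactive = inhibition below 40%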;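 also: fluorescence of freed AMC excited at 355 nm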
Target sequence (P03951 19-387 limits assumed): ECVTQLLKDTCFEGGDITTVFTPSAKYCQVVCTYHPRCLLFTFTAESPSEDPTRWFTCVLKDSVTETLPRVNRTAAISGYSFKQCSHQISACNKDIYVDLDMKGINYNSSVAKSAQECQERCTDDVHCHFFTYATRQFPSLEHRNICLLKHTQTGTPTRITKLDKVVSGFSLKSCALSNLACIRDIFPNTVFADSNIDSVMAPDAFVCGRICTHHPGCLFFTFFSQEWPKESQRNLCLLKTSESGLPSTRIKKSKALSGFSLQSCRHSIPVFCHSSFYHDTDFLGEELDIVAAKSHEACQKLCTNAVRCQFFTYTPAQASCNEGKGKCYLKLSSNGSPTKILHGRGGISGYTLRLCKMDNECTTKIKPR
Target sequence (P03951 388-625 limits assumed): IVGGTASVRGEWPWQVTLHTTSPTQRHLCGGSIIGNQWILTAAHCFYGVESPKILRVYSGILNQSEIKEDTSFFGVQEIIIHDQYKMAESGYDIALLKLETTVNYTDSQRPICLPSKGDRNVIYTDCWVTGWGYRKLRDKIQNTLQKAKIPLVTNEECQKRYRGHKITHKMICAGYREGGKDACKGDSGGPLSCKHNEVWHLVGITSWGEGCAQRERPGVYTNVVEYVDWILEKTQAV
Each line names hits and unclear results; the compound was inactive in the other large screens.

COc1cc(CC(=O)Nc2nccs2)cc(OC)c1OC	KLK5 inh 43
Cc1ccc(S(=O)(=O)NC(CC(C)C)C(=O)NCc2ccco2)cc1 (centres undefined)	KLK5 inh 45
CCCNC(=O)C(NS(=O)(=O)c1ccc2c(c1)c(=O)n(C)c(=O)n2C)c1ccccc1 (centres undefined)	none
COc1cc2ccccc2cc1C(=O)NC(=S)Nc1cc(C(=O)O)ccc1C	FXIIa inh 1536 98.9
Cc1ccc(-c2cn(-c3ccccc3)c(SCC(N)=O)n2)cc1C	none
Cc1ccc(C)n1-n1cnc2scc(-c3cccs3)c2c1=O	none
COc1ccccc1C(=O)NC(=S)Nc1cc(C(=O)O)ccc1C	none
c1ccc(CCNc2ncnc3scc(C4COc5ccccc5O4)c23)cc1 (centres undefined)	Calpain2 inh 60.0
COC(=O)c1sccc1NC(=O)Nc1ccc(Cl)c(Cl)c1	none
CC1=C(C(=O)N2CCCCC2)C(c2cccs2)C2=C(CCCC2=O)N1 (centres undefined)	KLK5 inh 138 (no result: Calpain2 inh)
COCc1nnc(NC(=O)c2ccc(S(=O)(=O)N(C)c3ccccc3)cc2)o1	none
CCc1ccc(NC(=O)c2ccc3ncsc3c2)cc1	KLK5 inh 40.0
CCOC(=O)N1CCC(NC(=O)c2ccc3c(c2)ncn3C2CCCC2)CC1	Calpain2 inh 77
Cn1nnnc1SCc1ccc(Cl)cc1	none
Cn1nc(C(C)(C)C)c(NC(=O)c2ccc(F)cc2)c1C(C)(C)C	none
CC(C)Nc1nc(C#N)nc(NC(C)C)n1	Thrombin inh 102.3, KLK5 inh 97.2
CCNS(=O)(=O)c1ccc(NC(=O)Nc2cc(C)ccc2OC)cc1	none
COc1ccccc1NC(=O)CSc1nc2ncccc2[nH]1	none
COc1cccc(NC(=O)Nc2ccccc2SC)c1	FXIIa inh 1536 102
Cc1cc(NC(=O)COC(=O)c2cccc(O)c2)no1	none
Cc1ccccc1NC(=O)C1(NC(=O)c2cccc(N3C(=O)CSC3c3ccccc3)c2)CCCCC1 (centres undefined)	KLK5 inh 80.0
COc1ccc(COCC(O)CN2CCOCC2)cc1OC (centres undefined)	none
c1ccc(-c2n[nH]c3c2CCC3)cc1	KLK5 inh 50.5
CCn1c(SCC(=O)Nc2cc(C)on2)nnc1-c1ccccc1	none
CCCCNS(=O)(=O)c1ccc2nc(SCC(=O)Nc3ccccc3Cl)[nH]c2c1	Calpain2 inh 56
CCOc1ccc(Cl)cc1S(=O)(=O)N1CCN(c2ccc(F)cc2)CC1	Calpain2 inh 59
O=C(COC(=O)c1ccccc1C(=O)c1ccc(Cl)c([N+](=O)[O-])c1)NC1CC1	none
CCN1CCN(C(=O)c2cc3sccc3n2CC(=O)c2ccccc2)CC1	none
CCCCc1nnc(NC(=O)COc2ccc3c(C)cc(=O)oc3c2)s1	KLK5 inh 112
Cc1cc2nc(-c3ccc(SCC(=O)Nc4ccc5c(c4)OCCO5)nc3)[nH]c2cc1C	none
COc1ccccc1N1CCN(C(=O)CSc2nnc(NC(=O)C(C)C)s2)CC1	none
Cc1ccccc1NC(=O)Cn1c(O)c(N=NC(=O)c2ccccc2O)c2ccccc21	KLK5 inh 66
CCC(NS(=O)(=O)c1ccc(C)cc1)C(=O)Nc1ccc(NC(C)=O)cc1 (centres undefined)	none
O=C(O)CP(=O)(c1ccccc1)c1ccccc1	KLK5 inh 42
O=C(O)COCC(=O)Nc1ccccc1-c1ccccc1	none
CCn1c(C(C)NC(=O)c2cccs2)nc2ccccc21 (centres undefined)	none
CN1C(=O)/C(=N/OC(=O)c2ccccc2)c2ccccc21	Thrombin inh 46, FXIIa inh 1536 53, FXIa inh 47
Cc1ccsc1C1NC(=O)c2c(sc3c2CCN(C)C3)N1 (centres undefined)	none
Cc1nn(-c2ccccc2)c(N)c1C1(O)C(=O)N(C)c2ccccc21 (centres undefined)	none
COC(=O)c1ccccc1NC(=O)C1CC(=O)N(c2ccccc2)C1 (centres undefined)	none
